The test system of one series is Hepatitis B virus. The series can be described thus: Antiviral activity against HBV infected in human HepG2(2.2.15) cells assessed as inhibition of HBeAg production after 9 days by ELISA. It is filed as functional, organism-based. The conditions noted are these: HepG2 2.2.15, 216 h. In outline: (§1)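 HepG2 2.2.15 cells (HBV-producing) given a range of compound concentrations for nine days; culture supernatants collected and HBsAg or HBeAg levels measured by ELISA. IC50 taken as the concentration giving 50% inhibition of antigen level.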
As for `COc1ccc2c(=O)c(/C=C/C(=O)NCCc3ccccc3F)coc2c1`, the 50% inhibitory concentration (IC50) was greater than 100 µM.
In the case of `COc1ccc2c(=O)c(/C=C/C(=O)NCCc3cccc(F)c3)coc2c1`, the IC50 is greater than 100 µM.
Same read-out and setting: under `Cc1ccccc1NC(=O)/C=C/c1coc2cc(O)ccc2c1=O` stands greater than 100 µM; under `COc1ccc(NC(=O)/C=C/c2coc3cc(O)ccc3c2=O)cc1`, greater than 100 µM.
As for `O=C(/C=C/c1coc2cc(O)ccc2c1=O)NCc1ccccc1`, the IC50 is greater than 100 µM.
As to `O=C(/C=C/c1coc2cc(O)ccc2c1=O)NCc1ccc(F)cc1`, the IC50 is greater than 100 µM.
Turning to `COc1ccc2c(=O)c(/C=C/C(=O)Nc3ccccc3OC)coc2c1`, the IC50 is greater than 100 µM.
On the same count and under the same terms, under `COc1cccc(NC(=O)/C=C/c2coc3cc(OC)ccc3c2=O)c1` stands greater than 100 µM.

System in another series: not listed separately
The series can be described thus: Growth inhibition of human QGY7701 cells after 48 hrs by MTT assay. It is filed as functional. The settings on record: QGY7701, 48 h. In outline: (§2)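 Cells seeded at 8000/well, treated 24 h later in duplicate with a range of concentrations (DMSO stock 10 g/L diluted in fresh medium), 48 h at 37 °C, 5% CO2. MTT (5 mg/ml in PBS) added for 4 h, formazan dissolved in DMSO, absorbance read at 570 nm. IC50 is the concentration giving 50% survival.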
In turn, `COc1ccc2c(=O)c(/C=C/C(=O)NCCc3ccccc3F)coc2c1` displayed an IC50 of 81.7 µM.
As to `COc1ccc2c(=O)c(/C=C/C(=O)NCCc3cccc(F)c3)coc2c1`, the IC50 is 23.4 µM.
The same measure, in the same setting: under `Cc1ccccc1NC(=O)/C=C/c1coc2cc(O)ccc2c1=O` stands 9.32 µM; under `COc1ccc(NC(=O)/C=C/c2coc3cc(O)ccc3c2=O)cc1`, greater than 100 µM; under `O=C(/C=C/c1coc2cc(O)ccc2c1=O)NCc1ccccc1`, 63 µM.
Molecule `O=C(/C=C/c1coc2cc(O)ccc2c1=O)NCc1ccc(F)cc1` came in with an IC50 greater than 100 µM.
Still for that read-out and setting: under `COc1ccc2c(=O)c(/C=C/C(=O)Nc3ccccc3OC)coc2c1` stands 17.6 µM.
Molecule `COc1cccc(NC(=O)/C=C/c2coc3cc(OC)ccc3c2=O)c1` showed an IC50 of 39.1 µM.

For the next series, the system named is Hepatitis B virus. The series can be described thus: Antiviral activity against HBV infected in human HepG2(2.2.15) cells assessed as inhibition of HBsAg production after 9 days by ELISA. Type of series: functional, organism-based. The conditions noted are these: HepG2 2.2.15, 216 h. The method, boiled down: as §1
With `COc1ccc2c(=O)c(/C=C/C(=O)NCCc3ccccc3F)coc2c1`, the IC50 was 47.9 µM.
`COc1ccc2c(=O)c(/C=C/C(=O)NCCc3cccc(F)c3)coc2c1`: the IC50 was greater than 100 µM.
Take `Cc1ccccc1NC(=O)/C=C/c1coc2cc(O)ccc2c1=O`: the IC50 is greater than 100 µM.
On to `COc1ccc(NC(=O)/C=C/c2coc3cc(O)ccc3c2=O)cc1`, for which the IC50 is greater than 100 µM.
With `O=C(/C=C/c1coc2cc(O)ccc2c1=O)NCc1ccccc1`, the IC50 was greater than 100 µM.
Turning to `O=C(/C=C/c1coc2cc(O)ccc2c1=O)NCc1ccc(F)cc1`, the IC50 was greater than 100 µM.
On to `COc1ccc2c(=O)c(/C=C/C(=O)Nc3ccccc3OC)coc2c1`, for which the IC50 is greater than 100 µM.
Consider `COc1cccc(NC(=O)/C=C/c2coc3cc(OC)ccc3c2=O)c1`, for which the IC50 is greater than 100 µM.

System in a further series: not listed separately
The series can be described thus: Cytotoxicity against human HepG2(2.2.15) cells compound treated for 48 hrs followed by incubation for 9 days by MTT assay.
Conditions: not given
It is filed as cell-based. The method, boiled down:
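HepG2 2.2.15 cells kept 48 h in plates before adding compounds (DMSO stocks serially diluted in medium), then incubated at 37 °C for 9 days. Media-only wells as blank. MTT (5 g/L) added 4 h before lysis in 10% SDS/50% DMF, pH 7.2; OD at 570 nm gives percent cell death; CC50 derived.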
Turning to `COc1ccc2c(=O)c(/C=C/C(=O)NCCc3ccccc3F)coc2c1`, the midpoint of cytotoxicity, the CC50 at 48 h, lay at 457 µM.
Still for that read-out and setting: the result for `COc1ccc2c(=O)c(/C=C/C(=O)NCCc3cccc(F)c3)coc2c1` reads 1030 µM.
`Cc1ccccc1NC(=O)/C=C/c1coc2cc(O)ccc2c1=O` came in with a CC50 at 48 h of 374 µM.
Molecule `COc1ccc(NC(=O)/C=C/c2coc3cc(O)ccc3c2=O)cc1` returned a CC50 at 48 h of 976 µM.
`O=C(/C=C/c1coc2cc(O)ccc2c1=O)NCc1ccccc1` showed a CC50 at 48 h of 436 µM.
`O=C(/C=C/c1coc2cc(O)ccc2c1=O)NCc1ccc(F)cc1` registered a CC50 at 48 h of 357 µM.
`COc1ccc2c(=O)c(/C=C/C(=O)Nc3ccccc3OC)coc2c1` returned a CC50 at 48 h of 1050 µM.
`COc1cccc(NC(=O)/C=C/c2coc3cc(OC)ccc3c2=O)c1` returned a cytotoxic concentration (CC50) at 48 h of 1130 µM.

System in another series: not listed separately
The experiment in a line: Selectivity index, ratio of CC50 for human HepG2(2.2.15) cells to IC50 for HBV infected in human HepG2(2.2.15) cells assessed as inhibition of HBsAg production. Type of series: functional.
Conditions: not given
In outline:
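Selectivity index calculated as CC50 in HepG2 2.2.15 cells (MTT, 9-day exposure) divided by IC50 for HBeAg or HBsAg reduction (ELISA of 9-day supernatants).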
Regarding `COc1ccc2c(=O)c(/C=C/C(=O)NCCc3ccccc3F)coc2c1`, the “Ratio CC50/IC50” value amounted to 9.55.

The subject of another series is Hepatitis B virus. The series can be described thus: Antiviral activity against HBV infected in human HepG2(2.2.15) cells assessed as inhibition of viral replication after 9 days by fluorescence PCR method. The conditions noted are these: HepG2 2.2.15, 216 h. It is filed as functional, organism-based. The method, boiled down: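 HepG2 2.2.15 cells given a range of compound concentrations for nine days; HBV DNA quantified by fluorescence PCR. IC50 taken as the concentration giving 50% inhibition of HBV DNA replication.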
With `COc1ccc2c(=O)c(/C=C/C(=O)NCCc3ccccc3F)coc2c1`, the IC50 was greater than 100 µM.
Same read-out and setting: the result for `COc1ccc2c(=O)c(/C=C/C(=O)NCCc3cccc(F)c3)coc2c1` reads greater than 100 µM.
On to `Cc1ccccc1NC(=O)/C=C/c1coc2cc(O)ccc2c1=O`, for which the IC50 was greater than 100 µM.
Regarding `COc1ccc(NC(=O)/C=C/c2coc3cc(O)ccc3c2=O)cc1`, the IC50 stood at 7.01 µM.
With `O=C(/C=C/c1coc2cc(O)ccc2c1=O)NCc1ccccc1`, the IC50 is greater than 100 µM.
Still for that read-out and setting: the result for `O=C(/C=C/c1coc2cc(O)ccc2c1=O)NCc1ccc(F)cc1` reads 33.5 µM.
For `COc1ccc2c(=O)c(/C=C/C(=O)Nc3ccccc3OC)coc2c1`, the IC50 is greater than 100 µM.
For `COc1cccc(NC(=O)/C=C/c2coc3cc(OC)ccc3c2=O)c1`, the IC50 is greater than 100 µM.

The next series relates to A549. The series can be described thus: Growth inhibition of human A549 cells after 48 hrs by MTT assay. It is filed as functional, cell-based. The conditions noted are these: A549, 48 h. In outline:
as §2
Turning to `COc1ccc2c(=O)c(/C=C/C(=O)NCCc3ccccc3F)coc2c1`, the IC50 is 10.3 µM.
`COc1ccc2c(=O)c(/C=C/C(=O)NCCc3cccc(F)c3)coc2c1` displayed an IC50 of 9.77 µM.
Consider `Cc1ccccc1NC(=O)/C=C/c1coc2cc(O)ccc2c1=O`, for which the IC50 is greater than 100 µM.
In turn, `COc1ccc(NC(=O)/C=C/c2coc3cc(O)ccc3c2=O)cc1` returned an IC50 of 12.8 µM.
The same measure, in the same setting: under `O=C(/C=C/c1coc2cc(O)ccc2c1=O)NCc1ccccc1` stands greater than 100 µM.
On the same count and under the same terms, under `O=C(/C=C/c1coc2cc(O)ccc2c1=O)NCc1ccc(F)cc1` stands greater than 100 µM.
Turning to `COc1ccc2c(=O)c(/C=C/C(=O)Nc3ccccc3OC)coc2c1`, the concentration for half-maximal inhibition (IC50) is greater than 100 µM.
Take `COc1cccc(NC(=O)/C=C/c2coc3cc(OC)ccc3c2=O)c1`: the IC50 was 12.8 µM.

System in a further series: not listed separately
The series can be described thus: Selectivity index, ratio of CC50 for human HepG2(2.2.15) cells to IC50 for HBV infected in human HepG2(2.2.15) cells assessed as inhibition of viral replication. It is filed as functional.
Conditions: not given
The method, boiled down: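 Selectivity index calculated as CC50 in HepG2 2.2.15 cells (MTT, 9-day exposure) divided by IC50 for HBV DNA reduction measured by fluorescence PCR after 9 days.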
`COc1ccc(NC(=O)/C=C/c2coc3cc(O)ccc3c2=O)cc1`: the “Ratio CC50/IC50” value amounted to 139.21.
With `O=C(/C=C/c1coc2cc(O)ccc2c1=O)NCc1ccc(F)cc1`, the “Ratio CC50/IC50” value is given as 10.68.

The next series deals with HeLa. The experiment in a line: Growth inhibition of human HeLa cells after 48 hrs by MTT assay. It is filed as functional, cell-based.
Conditions: not given
In outline: as §2
The molecule `COc1ccc2c(=O)c(/C=C/C(=O)NCCc3ccccc3F)coc2c1` had an IC50 of 12.2 µM.
For the molecule `COc1ccc2c(=O)c(/C=C/C(=O)NCCc3cccc(F)c3)coc2c1`, the IC50 turned out to be 15.3 µM.
The molecule `Cc1ccccc1NC(=O)/C=C/c1coc2cc(O)ccc2c1=O` displayed an IC50 of 8.67 µM.
In turn, `COc1ccc(NC(=O)/C=C/c2coc3cc(O)ccc3c2=O)cc1` displayed an IC50 greater than 100 µM.
The same measure, in the same setting: under `O=C(/C=C/c1coc2cc(O)ccc2c1=O)NCc1ccccc1` stands greater than 100 µM; under `O=C(/C=C/c1coc2cc(O)ccc2c1=O)NCc1ccc(F)cc1`, greater than 100 µM; under `COc1ccc2c(=O)c(/C=C/C(=O)Nc3ccccc3OC)coc2c1`, greater than 100 µM.
Regarding `COc1cccc(NC(=O)/C=C/c2coc3cc(OC)ccc3c2=O)c1`, the IC50 was found to be 19.2 µM.

System in another series: not listed separately
The series can be described thus: Growth inhibition of human L02 cells after 48 hrs by MTT assay. Type of series: functional, cell-based. The conditions noted are these: L02, 48 h. In outline:
as §2
`COc1ccc2c(=O)c(/C=C/C(=O)NCCc3ccccc3F)coc2c1` had an IC50 greater than 200 µM.
Same read-out and setting: under `COc1ccc2c(=O)c(/C=C/C(=O)NCCc3cccc(F)c3)coc2c1` stands greater than 200 µM.
Take `Cc1ccccc1NC(=O)/C=C/c1coc2cc(O)ccc2c1=O`: the IC50 is greater than 200 µM.
Same read-out and setting: the result for `COc1ccc(NC(=O)/C=C/c2coc3cc(O)ccc3c2=O)cc1` reads greater than 200 µM.
`O=C(/C=C/c1coc2cc(O)ccc2c1=O)NCc1ccccc1` displayed an IC50 greater than 200 µM.
Take `O=C(/C=C/c1coc2cc(O)ccc2c1=O)NCc1ccc(F)cc1`: the IC50 is greater than 200 µM.
Same read-out and setting: the result for `COc1ccc2c(=O)c(/C=C/C(=O)Nc3ccccc3OC)coc2c1` reads greater than 200 µM; that for `COc1cccc(NC(=O)/C=C/c2coc3cc(OC)ccc3c2=O)c1`, greater than 200 µM.

In the next series the test system is Huh-7. The experiment in a line: Growth inhibition of human HuH7 cells after 48 hrs by MTT assay. The settings on record: Huh-7, 48 h. Type of series: functional, cell-based. The method, boiled down:
as §2
In turn, `COc1ccc2c(=O)c(/C=C/C(=O)NCCc3ccccc3F)coc2c1` showed an IC50 greater than 100 µM.
For `COc1ccc2c(=O)c(/C=C/C(=O)NCCc3cccc(F)c3)coc2c1`, the IC50 amounted to 8.96 µM.
In the case of `Cc1ccccc1NC(=O)/C=C/c1coc2cc(O)ccc2c1=O`, inhibition was half-maximal at 11.1 µM (IC50).
Take `COc1ccc(NC(=O)/C=C/c2coc3cc(O)ccc3c2=O)cc1`: the IC50 was greater than 100 µM.
For the molecule `O=C(/C=C/c1coc2cc(O)ccc2c1=O)NCc1ccccc1`, half-maximal inhibition (IC50) required 4.69 µM.
`O=C(/C=C/c1coc2cc(O)ccc2c1=O)NCc1ccc(F)cc1` had an IC50 greater than 100 µM.
Still for that read-out and setting: the result for `COc1ccc2c(=O)c(/C=C/C(=O)Nc3ccccc3OC)coc2c1` reads 32.3 µM; that for `COc1cccc(NC(=O)/C=C/c2coc3cc(OC)ccc3c2=O)c1`, 11.1 µM.

Values taken from ChEMBL document CHEMBL2331205, “Anti-hepatitis B virus and anti-cancer activities of novel isoflavone analogs” (Eur J Med Chem, 2013).
